# In ChEMBL document CHEMBL1131473, “A novel class of orally active non-peptide bradykinin B2 receptor antagonists. 1. Construction of the basic framework” (J Med Chem, 1998):
# Assays:
# [1] = Compound at a dose of 10 mg/kg was orally administered to rats and Area under curve was reported; format: ADME, organism-based; design: dose 10 mg/kg, route oral; details: rat, in vivo, po
# Summary of the method: (§1)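 Male Sprague-Dawley rats (3), starved overnight, given compound orally in 0.5% methocel (0.5 mL/100 g). Femoral-artery blood sampled at 0, 0.5, 1, 2, 4 and 6 h. Intravenous arm used a DMSO solution into the femoral vein, sampled 0 min–6 h. Plasma extracted with CHCl3, dried, reconstituted in MeOH and quantified by HPLC peak area against spiked time-0 plasma standards.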
# [2] = Compound at a dose of 10 mg/kg was orally administered to rats and Bioavailability was reported; format: ADME, organism-based; details: rat, in vivo, po, read-out: BA; summary of the method: as §1
# [3] = Compound at a dose of 10 mg/kg was orally administered to rats and maximum plasma concentration was reported; format: ADME, organism-based; design: dose 10 mg/kg, route oral; details: rat, po; summary of the method: as §1
# [4] = Compound at a dose of 10 mg/kg was orally administered to rats and Half-life value was reported; format: ADME, organism-based; design: dose 10 mg/kg, route oral; details: rat, in vivo, po; summary of the method: as §1
# B2 bradykinin receptor = biological target: T1, B2 bradykinin receptor (Cavia porcellus, UniProt O70526); experiment: In vitro for inhibition of specific binding of [3H]BK (0.06 nM) to bradykinin receptor B2 in guinea pig ileum membrane preparations.; format: cell membranes
# T1 sequence (O70526 whole entry): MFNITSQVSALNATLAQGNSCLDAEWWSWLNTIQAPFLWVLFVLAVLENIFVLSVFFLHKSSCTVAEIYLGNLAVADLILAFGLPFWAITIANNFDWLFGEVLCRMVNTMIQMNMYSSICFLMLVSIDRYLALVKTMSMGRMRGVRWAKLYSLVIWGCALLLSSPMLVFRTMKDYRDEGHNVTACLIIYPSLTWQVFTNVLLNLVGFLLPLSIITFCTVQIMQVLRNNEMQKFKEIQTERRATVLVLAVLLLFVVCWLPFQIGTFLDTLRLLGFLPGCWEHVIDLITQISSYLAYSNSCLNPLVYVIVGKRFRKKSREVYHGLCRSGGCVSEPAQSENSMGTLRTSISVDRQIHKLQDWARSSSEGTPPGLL
# Summary of the method: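 Ileal membranes from male Hartley guinea pigs, prepared in TES/1,10-phenanthroline pH 6.8 by 1000g then 100000g spins. Assay buffer held bacitracin, DTT, 1 μM captopril and 0.1% BSA. Membranes (0.2 mg protein/mL) incubated with [3H]BK (final 0.06 nM) and varying compound concentrations for 60 min at room temperature. Bound ligand filtered on GF/B and counted by scintillation; nonspecific binding taken with 1 μM unlabeled BK.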
# Cavia porcellus = experiment: In vivo functional antagonistic activity against BK-induced bronchoconstriction in guinea pigs at an oral dose of 1 mg/kg.
# Summary of the method: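 Male Hartley guinea pigs (470-750 g), fasted, anesthetized with pentobarbital (30 mg/kg ip), ventilated, given alcuronium iv and propranolol sc. BK (5 μg/kg iv) raised pulmonary insufflation pressure, measured by modified Konzett–Rössler. Compound in 0.5% methylcellulose, or vehicle, was given by oesophageal cannula. BK was repeated 30 min later. Response expressed as ΔPIP after drug over ΔPIP before drug ×100; Student's t-test vs control.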
Structure (SMILES),IC50 (B2 bradykinin receptor) [nM],also measured
CCCC(=O)NCC(=O)N(C)c1ccc(Cl)c(COc2cccn3c(Br)c(C)nc23)c1Cl,8.9,AUC [1]: 11700 ng·h/mL; bioavailability [2]: 90%; Cmax [3]: 9970 ng/mL; half-life [4]: 18 min; inhibition in vivo at 1 mg/kg (Cavia porcellus): 52.7%
Cc1nc2c(OCc3c(Cl)ccc(N(C)C(=O)CNC(=O)CN(C)C)c3Cl)cccn2c1Br,2.4,AUC [1]: 940 ng·h/mL; bioavailability [2]: 32.8%; Cmax [3]: 290 ng/mL; half-life [4]: 18 min; inhibition in vivo at 1 mg/kg (Cavia porcellus): 72.4%
CCOC(=O)c1c(C)nc2c(OCc3c(Cl)cccc3Cl)cccn12,> 100000,
Cc1nc2c(OCc3c(Cl)ccc(N(C)S(C)(=O)=O)c3Cl)cccn2c1Br,2100,
C#CCOCc1c(C)nc2c(OCc3c(Cl)cccc3Cl)cccn12,7600,
Cc1nc2c(OCc3c(Cl)ccc(N(C)C(=O)CN)c3Cl)cccn2c1Br,380,
COC(=O)N(C)c1ccc(Cl)c(COc2cccn3c(Br)c(C)nc23)c1Cl,1400,
Cc1nc2c(OCc3c(F)cccc3Cl)cccn2c1Br,1500,
Clc1cccc(Cl)c1COc1cccn2ccnc12,31000,
Cc1nc2c(OCc3c(Cl)cccc3Cl)cccn2c1CO,7500,
COCC(=O)N(C)c1ccc(Cl)c(COc2cccn3c(Br)c(C)nc23)c1Cl,580,
CC(=O)NC(C)C(=O)N(C)c1ccc(Cl)c(COc2cccn3c(Br)c(C)nc23)c1Cl (stereo not drawn),770,
CC(=O)N(Cc1c(Cl)cccc1Cl)c1cccn2c(Br)c(C)nc12,> 100000,
CC(=O)NCC(=O)N(C)c1ccc(Cl)c(COc2cccn3c(Br)c(C)nc23)c1Cl,16,
Cc1nc2c(OCc3c(Cl)cccc3Cl)cccn2c1Br,230,
Cc1nc2c(COc3c(Cl)cccc3Cl)cccn2c1Br,> 100000,
COc1ccc(Cl)c(COc2cccn3c(Br)c(C)nc23)c1Cl,540,
CC(=O)Nc1ccc(Cl)c(COc2cccn3c(Br)c(C)nc23)c1Cl,1800,
Cc1nc2c(C(=O)Nc3c(Cl)cccc3Cl)cccn2c1Br,> 100000,
CCN(C(C)=O)c1ccc(Cl)c(COc2cccn3c(Br)c(C)nc23)c1Cl,150,
CCN(C)c1ccc(Cl)c(COc2cccn3c(Br)c(C)nc23)c1Cl,410,
CC(=O)OCC(=O)N(C)c1ccc(Cl)c(COc2cccn3c(Br)c(C)nc23)c1Cl,500,
Cc1nc2c(OCc3c(Cl)ccc(Cl)c3Cl)cccn2c1Br,490,
CCC(=O)N(C)c1ccc(Cl)c(COc2cccn3c(Br)c(C)nc23)c1Cl,72,
Cc1cn2cccc(OCc3c(Cl)cccc3Cl)c2n1,4500,

Structure (SMILES),IC50 (B2 bradykinin receptor) [nM],also measured
CC(=O)N(C)c1c(Cl)cc(Cl)c(COc2cccn3c(Br)c(C)nc23)c1Cl,420,
Cc1nc2c(OCc3c(Cl)ccc([N+](=O)[O-])c3Cl)cccn2c1Br,42,
Cc1nc2c(OCc3c(Cl)cccc3Cl)cccn2c1Cl,200,
CCNC(=O)NCC(=O)N(C)c1ccc(Cl)c(COc2cccn3c(Br)c(C)nc23)c1Cl,9,AUC [1]: 58900 ng·h/mL; bioavailability [2]: 75%; Cmax [3]: 52600 ng/mL; half-life [4]: 30 min; inhibition in vivo at 1 mg/kg (Cavia porcellus): 57.2%
CCc1cn2cccc(OCc3c(Cl)cccc3Cl)c2n1,10000,
Cc1nc2c(C(=O)Oc3c(Cl)cccc3Cl)cccn2c1Br,> 100000,
Cc1nc2c(OCc3c(F)cccc3F)cccn2c1Cl,1800,
Cc1nc2c(OCc3c(Br)cccc3Br)cccn2c1Cl,1700,
CC(=O)N(C)CC(=O)N(C)c1ccc(Cl)c(COc2cccn3c(Br)c(C)nc23)c1Cl,1600,
Cc1nc2c(/C=C/c3c(Cl)cccc3Cl)cccn2c1Br,> 100000,
Cc1nc2c(NCc3c(Cl)cccc3Cl)cccn2c1Cl,1200,
CC(=O)NCCC(=O)N(C)c1ccc(Cl)c(COc2cccn3c(Br)c(C)nc23)c1Cl,810,
CNC(=O)N(C)c1ccc(Cl)c(COc2cccn3c(Br)c(C)nc23)c1Cl,350,
CCn1c(C)cc(C#N)c1-c1ccc(COc2cc(C)nc3ccccc23)cc1,31000,
CC(=O)N(C)c1ccc(Cl)c(COc2cccn3c(Br)c(C)nc23)c1Cl,54,
Cc1nc2c(NC(=O)c3c(Cl)cccc3Cl)cccn2c1Cl,> 100000,
FC(F)(F)c1cn2cccc(OCc3c(Cl)cccc3Cl)c2n1,> 100000,
Cc1nc2c(OCc3c(Cl)ccc(N)c3Cl)cccn2c1Br,1500,
CCC(=O)NCC(=O)N(C)c1ccc(Cl)c(COc2cccn3c(Br)c(C)nc23)c1Cl,19,inhibition in vivo at 1 mg/kg (Cavia porcellus): 48.4%
Cc1nc2c(OCc3c(Cl)ccc(N(C)C(=O)CNS(C)(=O)=O)c3Cl)cccn2c1Br,580,inhibition in vivo at 1 mg/kg (Cavia porcellus): 48.4%
CCCNC(=O)NCC(=O)N(C)c1ccc(Cl)c(COc2cccn3c(Br)c(C)nc23)c1Cl,26,inhibition in vivo at 1 mg/kg (Cavia porcellus): 62.4%
CCCCC(=O)NCC(=O)N(C)c1ccc(Cl)c(COc2cccn3c(Br)c(C)nc23)c1Cl,7.8,inhibition in vivo at 1 mg/kg (Cavia porcellus): 29.7%
CNC(=O)NCC(=O)N(C)c1ccc(Cl)c(COc2cccn3c(Br)c(C)nc23)c1Cl,46,inhibition in vivo at 1 mg/kg (Cavia porcellus): 41.5%
CC(=O)NCC(=O)N(C)c1ccc(Cl)c(COc2cccn3c(Br)c(C)nc23)c1Cl.Cl,16,AUC [1]: 3150 ng·h/mL; Cmax [3]: 3640 ng/mL; half-life [4]: 25.2 min; inhibition in vivo at 1 mg/kg (Cavia porcellus): 62.3%
